Compounds with a hit are over-represented: about 2.1% of the library has one in this group of screens.
GRK2 inh: compounds blocking aptamer binding on GRK2 – biochemical, human GRK2, bead flow cytometry, HTS, primary screen | Beta-adrenergic receptor kinase 1 (Homo sapiens), P25098 | AID 488847, 2010 | hit rate 0.59% among 330,000 | inhibition of aptamer binding, % at 10 µM | FAM-aptamer displacement from GRK2;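 active means inhibition of aptamer binding above 40%, roughly 3 SD of noise, on plates passing a quality check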;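 further: median bead fluorescence of bound FAM aptamer so fluorescent compounds give negative values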
STEP block: STEP phosphatase inhibitors, primary screen, biochemical, fluorescence intensity, uHTS; recombinant STEP, OMFP fluorogenic substrate; inhibition, % at 20 µM; hit rate 0.25% among 360,000;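 active means inhibition at 20 µM, scaled per plate between control wells, above about 37%, limit read from the data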
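Material: STEP (striatal-enriched tyrosine phosphatase) enzyme, cell-free | Medium: 50 mM Bis-Tris pH 6.0 with 2.5 mM DTT and 0.005% Tween 20 | Read-out: Percent inhibition scaled to no-enzyme and uninhibited-enzyme controls, plate-pattern corrected | Signal: Fluorescence read at 480 nm ex / 540 nm em | Times: 20 min reaction, room temperature, in the dark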
DNMT1 block: human DNMT1 methyltransferase inhibitors, primary screen, biochemical, molecular beacon, fluorescence, HinP1I cleavage, uHTS. DNA (cytosine-5)-methyltransferase 1 (Homo sapiens), P26358. AID 588458, 2011. hit rate 0.83% among 360,000. inhibition (reported as % activation of signal), % at 10 µM; in the data active means inhibition above about 50%
Scp1 inh: Scp-1 phosphatase inhibitors, primary screen, biochemical, colorimetric, uHTS. hit rate 0.88% among 340,000. Carboxy-terminal domain RNA polymerase II polypeptide A small phosphatase 1 (Homo …. inhibition, % at 20 µM. Recombinant Scp1, phosphopeptide, malachite green phosphate absorbance. AID 493091, 2011;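 active means inhibition above about 50% at 20 µM, limit read from the data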
Target sequence (Q9GZU7 76-261 limits assumed): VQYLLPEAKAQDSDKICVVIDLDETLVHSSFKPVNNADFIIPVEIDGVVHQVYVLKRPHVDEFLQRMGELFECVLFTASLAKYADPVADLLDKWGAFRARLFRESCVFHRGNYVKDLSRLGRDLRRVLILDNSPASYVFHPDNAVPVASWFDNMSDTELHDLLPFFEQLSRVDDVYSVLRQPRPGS
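Test system: SCP-1 phosphatase catalytic domain, residues 76-261 | Compound dosing: One concentration, 20 µM, with 1.0% DMSO | Schedule: 45 min room-temperature reaction, 5 min colour, 30 min stabiliser | Detection: Absorbance at 630 nm | Read-out basis: % inhibition of SCP-1 phosphate liberation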
LMPTP block: LMPTP phosphatase inhibitors, primary screen, biochemical, fluorescence intensity, uHTS | recombinant LMPTP-A, OMFP fluorogenic substrate | inhibition, % at 20 µM | hit rate 0.22% among 360,000 | Low molecular weight phosphotyrosine protein phosphatase (Homo sapiens), P24666;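 active means compounds that cut the enzyme signal by at least half of the control window in the single-dose screen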
Target sequence (P24666 whole entry, looked up): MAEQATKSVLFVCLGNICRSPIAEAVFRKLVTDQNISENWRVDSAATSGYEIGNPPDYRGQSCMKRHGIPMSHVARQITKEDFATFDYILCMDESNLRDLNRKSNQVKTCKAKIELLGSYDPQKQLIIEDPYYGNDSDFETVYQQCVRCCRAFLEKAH
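Assay system: LMPTP-A phosphatase enzyme | Input: 0.625 nM enzyme | Also added: Fluorogenic phosphatase substrate OMFP at 400 µM final | Compound dosing: One test concentration per compound, 20 µM, with 3% DMSO overall | Schedule: 50 min enzyme reaction at room temperature, protected from light | Signal: Fluorescence intensity | Benchmarks: no-enzyme and uninhibited controls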
SUMO1-SIM PPI: modulators of SUMO1 protein-protein interactions, primary screen, biochemical, uHTS; SUMO1 binding to a labelled peptide, TR-FRET, 1 h; inhibition, % at 20 µM; hit rate 0.33% among 360,000; in the data active means inhibition above about 37%
Target sequence (P63165 whole entry, looked up): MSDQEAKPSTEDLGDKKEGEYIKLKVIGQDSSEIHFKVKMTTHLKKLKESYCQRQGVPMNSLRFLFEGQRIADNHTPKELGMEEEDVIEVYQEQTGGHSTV
GRK2 inh confirm: GRK2 aptamer-displacing inhibitors, retest, confirmation, biochemical, cherry pick 1, bead flow cytometry; shares compounds with GRK2 inh; bead-bound GRK2, FAM-aptamer displacement; aptamer displacement, % at 10 µM; hit rate 4% among 2,000;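 active means aptamer displacement above 40%, near three times the noise of non-fluorescent compounds, on plates passing quality checks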;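 further: negative values mostly reflect intrinsic compound fluorescence rather than true enhancement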
Aptamer quench: counter-screen for GRK2 aptamer inhibitors: fluorescent aptamer quenchers | shares compounds with GRK2 inh | Fluorescent RNA aptamer beads, quenching, flow cytometry; stronger effect = higher value | fluorescence change (kMESF span), kMESF (test concentration not listed) | 110 tested, under 10 active | AID 504521;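 active means compounds whose bead fluorescence drops by more than 37 kMESF across the dose range, marking them as dye quenchers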
Aptamer quench SP: aptamer fluorescence quenching in GRK2 counter-screen. shares compounds with GRK2 inh. Carboxyfluorescein RNA aptamer on beads, flow cytometry quenching; stronger effect = lower value. fluorescence response (% of DMSO), % at 10 µM. 2,000 tested, under 10 active;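 active means compounds that quench the bead-bound fluorescent RNA probe, cutting fluorescence to under half of the solvent control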;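 further: counterscreen run without GRK2 so only probe quenching by compound is measured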
GRK2 confirm 2: GRK2 aptamer-displacing inhibitors, hit retest, confirmation, biochemical, cherry pick 2, bead flow cytometry | shares compounds with GRK2 inh | bead-bound GRK2, FAM-aptamer displacement | inhibition of aptamer binding, % at 10 µM | 360 tested, under 10 active | AID 504782, 2011;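 active means inhibition of aptamer binding above 40%, about triple the noise seen with nonglowing compounds, on plates passing quality control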;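 further: negative values mostly come from compounds that fluoresce themselves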
FAM quench CP2: quenches fluorescent RNA aptamer, GRK2 hit artifact; shares compounds with GRK2 inh; carboxyfluorescein RNA aptamer beads, flow cytometry quenching; stronger effect = lower value; fluorescence response vs DMSO, % at 10 µM; 360 tested, under 10 active; AID 588494;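 active means response vs DMSO under 50%, meaning signal dropped by over half, treated as fluorescence quencher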;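 further: labelled aptamer on streptavidin beads without GRK2 as a quench counter-screen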
Scp1 confirm: Scp-1 phosphatase inhibitors, retest, confirmation, biochemical, colorimetric, single concentration. AID 540281, 2011. inhibition, % at 20 µM. hit rate 61% among 2,500. recombinant SCP-1 catalytic domain, phosphate release, malachite green absorbance. shares compounds with Scp1 inh
Scp-1 MG ctr: colorimetric readout interference by compounds, confirmation, artefact control for Scp-1 inhibitor project, biochemical, single concentration; shares compounds with Scp1 inh; Colorimetric interference counterscreen, malachite green absorbance 630 nm; apparent inhibition (interference), % at 20 µM; 2,500 tested, under 10 active; AID 540313, 2011;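 further: compounds added after enzyme reaction finished so only phosphate colour detection is probed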
Scp-1 Tm shift: Scp-1 binding by thermal shift, confirmation, orthogonal assay for Scp-1 inhibitor project, biophysical, differential scanning fluorimetry | Recombinant SCP1, Sypro Orange thermal shift Tm | AID 540329, 2011 | hit rate 25% among 1,500 | thermal shift relative to vanadate control, % at 40 µM | shares compounds with Scp1 inh;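 active means substances whose mean melting-temperature shift, as a percentage of the reference inhibitor's shift, reaches about 5.3%, limit read from the data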
DNMT1 confirm: DNMT1 methyltransferase inhibitor retest, confirmation, biochemical, molecular beacon, fluorescence, single concentration; inhibition, % at 10 µM; shares compounds with DNMT1 block; hit rate 8% among 2,300; AID 602385, 2012; DNMT1 molecular beacon HinP1I cleavage;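 active means average inhibition of at least 30% in the single-concentration confirmation test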
DNMT1 interf: beacon fluorescence artifact counter-screen | shares compounds with DNMT1 block | DNMT1 molecular beacon spectral interference counterscreen, fluorescence 485/520 | activation (fluorescence interference), % at 10 µM | hit rate 1% among 2,300 | AID 602387;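 active means activation of at least 30% at 10 µM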;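 further: DNMT1 catalytic domain with a HinP1I cleavage step and a FAM/dabcyl DNA beacon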
A number is an active result; - = inactive; . = not tested or not shown.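 How the source made its calls, unless noted: active means inhibition of at least 30% at 20 µM; inactive means the rest.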

SMILES | GRK2 inh | STEP block | DNMT1 block | Scp1 inh | LMPTP block | SUMO1-SIM PPI | GRK2 inh confirm | Aptamer quench SP | Scp1 confirm | Scp-1 MG ctr | Scp-1 Tm shift | others
COc1ccccc1CNS(=O)(=O)c1ccc2[nH]cc(C(=O)O)c(=O)c2c1 | 59 | - | 86 | 55 | - | - | 56 | - | 47 | - | - | Aptamer quench=-
O=C(Nc1ccccc1)c1cc(C2CCCN(C(=O)c3cccs3)C2)on1 (centres undefined) | . | - | - | . | - | - | . | . | . | . | .
O=C(/C=C/c1ccco1)Nc1ccccc1C(=O)O | 71 | - | 80 | 54 | - | - | - | - | . | . | . | DNMT1 confirm=-;DNMT1 interf=-
O=C(Nc1cccc(-c2ccc(N3CCOCC3)nn2)c1)c1ccccc1Cl | - | - | - | - | - | - | - | - | . | . | .
COc1ccc(NC(=O)c2sc(=O)n(Cc3ccc(F)c(Cl)c3)c2C)cc1OC | . | - | - | . | - | - | . | . | . | . | .
O=C(NCc1ccco1)c1nc2nc(-c3cccs3)cc(C(F)(F)F)n2n1 | 42.0 | - | 55.7 | - | - | - | - | - | . | . | . | DNMT1 confirm=-;DNMT1 interf=-
CC(C)[C@H](NS(=O)(=O)c1cccc(Cl)c1)C(=O)OCC(=O)NC(=O)CN1CCCC1=O | 45 | - | - | 57 | - | - | - | - | 42 | - | -
Cc1csc(=O)n1CCC(=O)OCC(=O)NCc1ccc(Cl)cc1Cl | - | - | - | - | - | - | . | . | . | . | .
CC[n+]1ccc(C[n+]2ccccc2)c2ccccc21 | 54 | - | - | 97 | - | - | - | - | 86 | - | -
Cn1c(=O)cc(SCC(=O)NCc2ccc(F)cc2)c2ccccc21 | - | - | - | - | - | - | . | . | - | - | .
COc1ccc(N2CC(C(=O)Nc3nc4ccccc4s3)CC2=O)cc1 (centres undefined) | - | - | - | - | - | - | . | . | - | - | .
Cc1ccccc1-c1csc(C(O)c2ccc(F)c(F)c2)n1 (centres undefined) | . | - | - | . | - | - | . | . | . | . | .
Cn1cnnc1SCC(=O)c1c[nH]c2ccccc12 | - | - | - | - | - | - | . | . | . | . | .
O=C1NC2c3c(I)sc(I)c3C(=O)C2O1 (centres undefined) | . | - | - | - | - | - | . | . | . | . | .
Cc1cc2cc(CNC(=O)Nc3ccc(Cl)c(Cl)c3)ccc2n1C | - | - | 57.5 | - | - | - | - | - | . | . | . | DNMT1 confirm=-;DNMT1 interf=-
O=C(/C=C/c1ccco1)OCC(=O)N1CCCCC1 | 76 | 41 | 50 | 96 | - | - | 48 | - | 51 | - | - | Aptamer quench=-;DNMT1 confirm=-;DNMT1 interf=-
Cc1ccc(OCC(=O)c2c(N)n(C)c(=O)n(C)c2=O)c([N+](=O)[O-])n1 | 77 | - | 82 | 66 | - | - | 60 | - | . | . | . | Aptamer quench=-;DNMT1 confirm=-;DNMT1 interf=-
Cc1cc(C)n(-c2ccc(C(=O)Nc3nc4ccccc4s3)cc2)n1 | - | - | - | - | - | - | . | . | . | . | .
Cc1cc(C)n2nc(C(=O)OCC(=O)c3cc(C)n(C)c3C)nc2n1 | 41 | - | - | 52 | - | - | - | - | 58 | - | -
O=C(COC(=O)/C=C/c1ccco1)Nc1ncc(Cl)cc1Cl | 60 | - | - | 57 | - | - | - | - | 56 | - | -
COc1ccc(OC)c(Nc2nc(NCc3ccco3)c3ccccc3n2)c1 | 46.0 | - | - | - | - | - | - | - | . | . | .
C=C(C)C(=O)Nc1cccc(C2=NOC3(C2)C[C@@H](C(N)=O)N(C(=O)CC(c2ccccc2)c2ccccc2)C3)c1 (some centres undefined) | 88 | - | 101 | 62 | - | 77 | 80 | - | 57 | - | - | Aptamer quench=-;DNMT1 confirm=-;DNMT1 interf=-
CCOC(=O)CN1C(=O)N[C@@H](c2cccs2)C(C(C)=O)=C1C | - | - | - | - | - | - | . | . | . | . | .
Cc1cc(S(=O)(=O)Nc2ccc(C(=O)NC3CC3)cc2)ccc1F | . | - | - | . | - | - | . | . | . | . | .
